Converted amounts (≈) assume the structure as drawn.
Columns and labels:
[1] = system: Pseudomonas aeruginosa; assay: Antibacterial activity against Pseudomonas aeruginosa 17 after 18 to 24 hrs by twofold serial dilution method; assay type: functional
Outline: (§1)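 Agar media, standard twofold serial dilution (NCCLS M100-S11 basis). Plates incubated at 35 °C for 18–24 h. MIC taken as the lowest compound concentration giving complete inhibition of visible bacterial growth.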

[2] = Cytotoxicity against african green monkey Vero cells assessed as cell viability after 72 hrs by MTT assay; assay type: cell-based; details: chlorocebus sabaeus
[3] = system: Shigella sonnei; assay: Antibacterial activity against Shigella sonnei 51592 after 18 to 24 hrs by twofold serial dilution method; assay type: functional; outline: as §1
[4] = system: Staphylococcus epidermidis; assay: Antibacterial activity against Staphylococcus epidermidis ATCC 12228 after 18 to 24 hrs by twofold serial dilution method; assay type: functional; outline: as §1
[5] = system: Escherichia coli; assay: Antibacterial activity against Escherichia coli 26 after 18 to 24 hrs by twofold serial dilution method; assay type: functional; outline: as §1
[6] = system: Streptococcus pneumoniae; assay: Antibacterial activity against Streptococcus pneumoniae 97100 after 18 to 24 hrs by twofold serial dilution method; assay type: functional; outline: as §1
[7] = system: Enterobacter cloacae; assay: Antibacterial activity against Enterobacter cloacae 45301 after 18 to 24 hrs by twofold serial dilution method; assay type: functional; outline: as §1
[8] = system: Staphylococcus aureus; assay: Antibacterial activity against Staphylococcus aureus ATCC 29213 after 18 to 24 hrs by twofold serial dilution method; assay type: functional; outline: as §1
[9] = system: Streptococcus pyogenes; assay: Antibacterial activity against Streptococcus pyogenes 9619 after 18 to 24 hrs by twofold serial dilution method; assay type: functional; outline: as §1
[10] = system: Enterococcus faecalis; assay: Antibacterial activity against Enterococcus faecalis ATCC 29212 after 18 to 24 hrs by twofold serial dilution method; assay type: functional; outline: as §1
[11] = system: Klebsiella pneumoniae; assay: Antibacterial activity against Klebsiella pneumoniae 7 after 18 to 24 hrs by twofold serial dilution method; assay type: functional; outline: as §1
[12] = system: Staphylococcus epidermidis; assay: Antibacterial activity against methicillin-resistant Staphylococcus epidermidis 05-1 after 18 to 24 hrs by twofold serial dilution method; assay type: functional
Outline: (§2)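 Agar twofold serial dilution MIC. Plates incubated at 35 °C for 18–24 h. MIC taken as the lowest compound concentration giving complete inhibition of visible bacterial growth.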

[13] = system: Staphylococcus aureus; assay: Antibacterial activity against methicillin-resistant Staphylococcus aureus 05-3 after 18 to 24 hrs by twofold serial dilution method; assay type: functional; outline: as §2

| Compound | MIC [1] | CC50 at 72 h [2] | MIC [3] | MIC [4] | MIC [5] | MIC [6] | MIC [7] | MIC [8] | MIC [9] | MIC [10] | MIC [11] | MIC [12] | MIC [13] |
| --- | --- | --- | --- | --- | --- | --- | --- | --- | --- | --- | --- | --- | --- |
| CO/N=C1/CCN(c2c(F)cc3c(=O)c(C(=O)O)cn(CCF)c3c2F)CC1(C)N (centres undefined) | 32 µg/mL (≈ 75 µM) | 626 µM | 8 µg/mL (≈ 18.8 µM) | 1 µg/mL (≈ 2.35 µM) | 4 µg/mL (≈ 9.38 µM) | 16 µg/mL (≈ 37.5 µM) | 8 µg/mL (≈ 18.8 µM) | 1 µg/mL (≈ 2.35 µM) | 16 µg/mL (≈ 37.5 µM) | 8 µg/mL (≈ 18.8 µM) | 4 µg/mL (≈ 9.38 µM) | > 128 µg/mL | > 128 µg/mL |
| CO/N=C1/CCN(c2nc3c(cc2F)c(=O)c(C(=O)O)cn3-c2ccc(F)cc2F)CC1(C)N (centres undefined) | 32 µg/mL (≈ 67.3 µM) | 259 µM | 8 µg/mL (≈ 16.8 µM) | 2 µg/mL (≈ 4.21 µM) | 8 µg/mL (≈ 16.8 µM) | 8 µg/mL (≈ 16.8 µM) | 16 µg/mL (≈ 33.7 µM) | 1 µg/mL (≈ 2.1 µM) | > 128 µg/mL | 8 µg/mL (≈ 16.8 µM) | 8 µg/mL (≈ 16.8 µM) | > 128 µg/mL | > 128 µg/mL |
| CCO/N=C1/CCN(c2nc3c(cc2F)c(=O)c(C(=O)O)cn3-c2ccc(F)cc2F)CC1(C)N (centres undefined) | 64 µg/mL (≈ 131 µM) | 31.4 µM | 16 µg/mL (≈ 32.7 µM) | 1 µg/mL (≈ 2.04 µM) | 8 µg/mL (≈ 16.3 µM) | 16 µg/mL (≈ 32.7 µM) | 16 µg/mL (≈ 32.7 µM) | 1 µg/mL (≈ 2.04 µM) | 128 µg/mL (≈ 262 µM) | 4 µg/mL (≈ 8.17 µM) | 8 µg/mL (≈ 16.3 µM) | > 128 µg/mL | 128 µg/mL (≈ 262 µM) |
| CCO/N=C1/CCN(c2c(F)cc3c(=O)c(C(=O)O)cn(CCF)c3c2F)CC1(C)N (centres undefined) | 128 µg/mL (≈ 291 µM) | 243 µM | 16 µg/mL (≈ 36.3 µM) | 2 µg/mL (≈ 4.54 µM) | 8 µg/mL (≈ 18.2 µM) | 16 µg/mL (≈ 36.3 µM) | 16 µg/mL (≈ 36.3 µM) | 2 µg/mL (≈ 4.54 µM) | 32 µg/mL (≈ 72.7 µM) | 16 µg/mL (≈ 36.3 µM) | 4 µg/mL (≈ 9.08 µM) | > 128 µg/mL | > 128 µg/mL |
| CO/N=C1\CN(c2nc3c(cc2F)c(=O)c(C(=O)O)cn3C2CC2)CC1CN (centres undefined) [GEMIFLOXACIN] | 0.125 µg/mL (≈ 0.321 µM) | – | 0.06 µg/mL (≈ 0.154 µM) | < 0.03 µg/mL | 0.06 µg/mL (≈ 0.154 µM) | 2 µg/mL (≈ 5.14 µM) | 0.06 µg/mL (≈ 0.154 µM) | < 0.03 µg/mL | 2 µg/mL (≈ 5.14 µM) | 0.06 µg/mL (≈ 0.154 µM) | 0.5 µg/mL (≈ 1.28 µM) | 2 µg/mL (≈ 5.14 µM) | 4 µg/mL (≈ 10.3 µM) |
| C[C@H]1COc2c(N3CCN(C)CC3)c(F)cc3c(=O)c(C(=O)O)cn1c23.C[C@H]1COc2c(N3CCN(C)CC3)c(F)cc3c(=O)c(C(=O)O)cn1c23.O [LEVOFLOXACIN] | 0.5 µg/mL | > 1000 µM | 1 µg/mL | 0.5 µg/mL | – | – | 0.125 µg/mL | 0.25 µg/mL | 4 µg/mL | 1 µg/mL | – | 32 µg/mL | 32 µg/mL |
